# Screens from PubChem.
# Hits are enriched below; roughly 4.9% of the tested compounds scored in any of these assays.
# STAT3 blocker – inhibitors of IL-6 induced STAT3 signaling. inhibition, % at 5.5 µM. actives 0.89% (n = 190,000). AID 862. U3A cells, IL-6 STAT3-luciferase reporter, luminescence; host cell line lacks STAT1;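 active = inhibition above the mean inhibition across all screened compounds plus 3 SD, cut at about 44% in these data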;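 note: 0% = DMSO only wells and 100% = 100 µM nifuroxazide control wells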
# APP 5'UTR act – activates APP 5'UTR luciferase reporter; SH-SY5Y APP 5'UTR luciferase reporter, luminescence; zero percent = DMSO vehicle wells; activation, % at 2 µM; actives 1% (n = 190,000);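 active = activation above a set limit, based on mean plus 3 SD of controls, cut at about 140% in these data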
# STAT3 act-1 – increases IL-6 driven STAT3 reporter signal; actives 0.91% (n = 190,000); activation (% of control), % at 5.6 µM; AID 871; U3A cells, IL-6 STAT3-luciferase reporter, luminescence; 100% = signal with IL-6 EC80 alone;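 active = activation above the screen-wide mean of compound activation plus 3 SD, cut at about 130% in these data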;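 note: 0% = background luminescence of wells with medium and substrate only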
#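 Test system: Human STAT1-deficient U3A cells with stable STAT3-luciferase reporter | Also added: Interleukin-6, 33 ng/mL | Timing: Compound pre-incubation 1 h before IL-6, then 6 h stimulation at 37 °C | Technique: Luciferase reporter luminescence | Read-out: Percent of IL-6-only median luminescence | Benchmarks: IL-6-only wells as 100% reference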
# NF-kB expr up – raises NF-kB expression in human neuronal cells | NF-kB reporter expression; hits give high values | fold change at 12.5 µM | actives 1.6% (n = 190,000); in the data active = fold change above about 3.3
# STAT1 act-1 – STAT1 signaling activation; NIH 3T3 STAT1-luciferase reporter, IFN-gamma, luminescence; 100% = IFN-gamma alone, no compound; activation (% of control), % at 5.5 µM; actives 2.6% (n = 200,000);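 active = activation above the screen-wide mean activation plus 3 SD, cut at about 130% in these data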;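 note: raw ratio to IFN-gamma control signal so 100% means no change and 0% no light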
# STAT1 blocker – STAT1 signaling inhibition; actives 0.35% (n = 200,000); inhibition, % at 5.5 µM; NIH 3T3 STAT1-luciferase reporter, IFN-gamma, luminescence;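 active = inhibition above a set limit, the mean inhibition across all tested compounds plus 3 SD, cut at about 34% in these data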;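 note: 0% = IFN-gamma with DMSO and 100% = IFN-gamma with 300 µM nifuroxazide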
# STAT3 act-2 – confirmation of STAT3 signaling activators; shares compounds with STAT3 act-1; U3A STAT3-luciferase reporter, IL-6 potentiation, luminescence; U3A cells lack STAT1; 100 means same as IL-6 alone; potentiation (% of control), % at 5.7 µM; actives 64% (n = 1,200);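 active = percent activation of the STAT3 luciferase reporter above a set limit taken from the earlier primary screen, cut at about 130% in these data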;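 note: 0% = background signal of medium plus substrate and 100% = median of IL-6 with DMSO wells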
# NFkB act STAT3ct – NF-kappaB activation in STAT3 activator counter-screen. shares compounds with STAT3 act-1. human cells, NF-kappaB reporter activation. activation (% of control), % at 5.7 µM. AID 1309. actives 11% (n = 1,200); in the data active = activation above about 120%;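 note: reporter induced by TNF-alpha stimulation; 100% = median of stimulated DMSO wells and 0% = no signal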
# STAT1 act-2 – STAT1 activation in STAT3 activator counter-screen; NIH 3T3 STAT1-luciferase reporter, IFN-gamma, luminescence; activation (% of control), % at 5.7 µM; shares compounds with STAT3 act-1; actives 13% (n = 1,200);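 active = activation above the solvent-only control well mean plus 3 SD, set per screening run, cut at about 120% in these data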;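 note: 100% = IFN-gamma with DMSO median signal so 100% means no change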
# Active calls of the source: *; . = no result given; ! = not confirmed by another sample.
SMILES,STAT3 blocker,APP 5'UTR act,STAT3 act-1,NF-kB expr up,STAT1 act-1,STAT1 blocker,STAT3 act-2,NFkB act STAT3ct,STAT1 act-2
COc1ccc(C2C3=C(CCCC3=O)Nc3nc4ccccc4n32)cc1OC (centres undefined),11,4,94,.,100,0,.,.,.
O=C(N/N=C/c1cn(-c2ccccc2)nc1-c1cc2ccccc2o1)c1cccnc1,-65,148*,159*,1.3,123,-26,179*,138*,204*
Cn1cc(/C=N\NC(=O)C2COc3ccccc3O2)c2ccccc21 (centres undefined),-6,4,104,1.2,87,15,.,.,.
Cc1ccc(N)c2c1OCCC2=O,-48,17,137*,0.99,85,16,137*,108,90
Oc1ccccc1-c1cc(-c2cccc(F)c2)n[nH]1,-51,202*,145*,9.9*,109,-10,155*,140*,111
CCOC(=O)Cn1c(=O)c(-c2ccccc2NCc2ccccc2)nc2ccccc21,-39,9,136*,.,98,2,127,98,95
O=C(COC(=O)Cc1ccc(S(=O)(=O)N2CCOCC2)s1)NCc1ccc(Cl)cc1,-12,.,108,0.96,107,-7,.,.,.
CC(=O)N1N=C(c2ccccc2O)OC1(C)CC(=O)Nc1ccccc1 (centres undefined),-46,2,139*,0.88,99,1,140*,99,97
Cc1c(C(=O)Nc2ccc(Cl)cn2)oc2ccccc12,-109,-2,195*,2,106,-14,197*,134*,138*
O=C(Cc1c[nH]c2ccccc12)Nc1nc2ccccc2[nH]1,-51,28,146*,1.4,100,0,154*,108,104
COc1ccc(/C=C/C(=O)C2(O)CCCCC2)cc1OC,9,17,94,1.7,94,7,.,.,.
O=C(Oc1c(CN2CCOCC2)cc(Cl)c2cccnc12)c1cccs1,3,-27,101,1.1,104,-8,.,.,.
NNc1nc2ccc(Cl)cc2s1,-17,10,118,1.7,109,-10,.,.,.
COc1ccc2nc(C)cc(SCC(=O)O)c2c1,-40,9,140*!,1.1,107,-8,95,105,103
COCCNc1nnc(SCC(=O)c2c[nH]c3ccccc23)s1,-42,21,141*,1,84,19,136*,104,97
O=C(O)C(Cc1ccccc1)N1C(=O)c2cccc3cccc(c23)C1=O (centres undefined),-45,5,144*,0.95,88,12,143*,105,93
Nc1ccc(NC(=O)NC2CCCCC2)cc1,12,4,95,1.4,115,-16,.,.,.
CCOCCCNC(=O)C(NC(=O)Cc1c[nH]c2ccccc12)c1ccccc1 (centres undefined),-42,7,144*,1,90,10,135*,104,98
O=C(CCSc1nc2ccccc2s1)N/N=C/c1c(O)ccc2ccccc12,-4,-52,106,1,90,11,.,.,.
CCC(=O)Nc1ccc(/C(C)=N/NC(=O)c2c(Br)c(C)nn2C)cc1,0,-7,100,0.88,91,10,.,.,.
O=C(O)CCCN1C(=O)/C(=C\c2ccco2)SC1=S,14,13,91,0.63,86,13,.,.,.
O=C(Nc1cccc(F)c1)c1ccc(CSc2ccccc2)o1,-12,8,107,1.7,98,2,.,.,.
CCOc1nc(C)ccc1-c1noc(-c2ccncc2)n1,2,24,102,1.3,108,-8,.,.,.
Cn1c(C(C#N)C(=O)c2ccco2)nc2ccccc21 (centres undefined),-35,27,136*,1.8,113,-12,136*,111,124*
